Screening results (PubChem)
Hsp70 activator = Hsp70 transcriptional activation, primary screen | HeLa Hsp70 promoter luciferase reporter, luminescence; scaled: vehicle 0, proteasome-inhibitor control 100% | activation, % at 10 µM | 200,000 compounds, 0.04% hits | AID 1203;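 active = activation above the mean across all tested compounds plus 3 SD, cutoff set per campaign, cut at about 5.5% in these data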;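 note: 100% = MG132 at 30 µM as the positive control and 0% = DMSO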
Pf gamet viab = inhibitors of late stage P. falciparum gametocyte viability. AID 743093. P. falciparum stage V gametocytes, ATP luminescence, 24 h. inhibition, % at 10.9 µM. 150,000 compounds, 0.065% hits;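 active = inhibition above the mean plus 3 SD of compounds within the control limits, set per campaign, cut at about 38% in these data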;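 note: 0% = DMSO wells and 100% = medium only without gametocytes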
Mdm2 ligase inh = Mdm2 E3 ligase (human) inhibition; Q00987; cell-based MDM2 ubiquitination luciferase reporter, 2 h; 0 = plate control, 100 = twice control, blank-subtracted; signal enhancement, % at 5 µM; 210,000 compounds, 0.11% hits;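 active = signal enhancement of 30% or more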;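 note: luminescence tracks abundance of the self-degrading MDM2-luciferase fusion protein; higher signal means inhibition of MDM2 E3 ligase activity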
Target sequence (Q00987 whole entry, looked up, the tested form may be a part): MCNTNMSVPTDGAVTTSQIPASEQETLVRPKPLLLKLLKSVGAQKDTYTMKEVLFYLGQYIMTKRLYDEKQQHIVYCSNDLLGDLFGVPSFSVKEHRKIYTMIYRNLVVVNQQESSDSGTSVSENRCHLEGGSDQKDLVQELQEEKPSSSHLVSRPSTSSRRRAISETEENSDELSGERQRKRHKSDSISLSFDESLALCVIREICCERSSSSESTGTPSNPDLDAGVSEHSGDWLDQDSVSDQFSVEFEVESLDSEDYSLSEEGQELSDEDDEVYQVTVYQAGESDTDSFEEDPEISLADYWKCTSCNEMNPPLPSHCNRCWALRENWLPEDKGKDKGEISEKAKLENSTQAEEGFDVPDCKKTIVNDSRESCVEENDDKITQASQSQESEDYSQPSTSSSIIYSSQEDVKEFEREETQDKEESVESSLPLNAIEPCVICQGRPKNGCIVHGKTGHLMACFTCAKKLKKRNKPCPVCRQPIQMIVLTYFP
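Assay system: stable mammalian line carrying autodegrading MDM2–luciferase fusion reporter; Input: 2000 cells in each well; Compound dosing: single-point 5 µM; Schedule: 2 h compound exposure at 37 °C; Signal: SteadyLite luciferase luminescence after 15 min room-temperature reagent incubation; Evaluation: % luminescence enhancement versus blank-corrected plate control mean; Benchmarks: plate controls and plate blanks.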
m-calpain inh = blocks pig calpain II enzyme activity | inhibition, % at 16 µM | purified calpain II, fluorogenic peptide substrate, 30 min | 220,000 compounds, 0.37% hits;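 active = inhibition above about 50%, limit read from the data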
Wee1 stabilizer = inhibitors of human Wee1 degradation. HeLa Luc-Wee1K328M stability, luciferase luminescence; 100% = proteasome inhibitor MG132 effect. reporter increase, % at 5 µM. 220,000 compounds, 1.2% hits. AID 1321;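 active = activation above the mean of all tested compounds plus 3 SD, set per screening run, cut at about 8.8% in these data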;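 note: cells exposed to compound for 20 h before luminescence read; 0% = DMSO alone and 100% = MG132 at 30 µM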
Numbers without * were called inactive; x = no result shown; ! = a repeat was not active. Sampled rows, rich in hits. Any-hit rate of the full collection: about 1.5%.

SMILES | Hsp70 activator | Pf gamet viab | Mdm2 ligase inh | m-calpain inh | Wee1 stabilizer
CC(C)(C)OC(=O)C[C@@H]1C/C=C\C[C@@H](CC(=O)N(CCO)Cc2ccccc2)C(=O)N[C@@H](c2ccccc2)COC1=O | x | 1.5 | x | x | x
Cc1ccc(N(CC(=O)N2CCc3ccccc3C2)S(C)(=O)=O)cc1 | x | -18.4 | x | x | x
Cc1nn(-c2nc3ccccc3[nH]2)c(N)c1-c1ccc(Cl)cc1 | 0.4 | x | -17.6 | 5.8 | 10.7*
O=C(Cc1ccccc1)Nc1ccc(N2CCOCC2)cc1 | -0.4 | 11.9 | -4.4 | 0.5 | 0.3
O=C(N/N=C/C=C/c1ccccc1)c1ccccn1 | x | 0.1 | -14.7 | 7.1 | 8.9*
CSc1sc(-c2ccnc(=S)[nH]2)c(-c2ccccc2)c1C#N | x | -22.3 | -8.7 | -16.3 | 9.8*
N=c1n(N)c2ccccc2n1CC(=O)c1ccc(Br)cc1 | x | -8.9 | x | x | x
Cc1cc(C)cc(Oc2nc(-c3ccccc3)cc(C)c2S(C)(=O)=O)c1 | -0.2 | 7.0 | 5.1 | 50.3* | 4.3
Cc1ccc2c(c1)N(CC(=O)Nc1ncccc1C)C(=O)C(C(C)C)O2 (stereo not given) | x | 9.9 | x | x | x
CC(=O)Nc1ccc(NC(=O)Cc2ccc(S(=O)(=O)N3CCCCC3)s2)cc1 | -0.2 | 0.8 | 2.2 | 77.4* | -1.2
CSc1nnc(-c2cccc(NC(=O)c3ccccc3)c2)n1C | x | -8.7 | -4.2 | -0.4 | 9.4*
CCN1C(=O)c2cccc3c(NC(=O)c4ccc(S(=O)(=O)N5CCOCC5)cc4)ccc1c23 | -0.1 | -9.3 | -21.3 | -36.4 | 0.9
CCc1cc2cc(C(=O)Nc3ccc(F)cc3)sc2s1 | 0.0 | x | x | -14.8 | -0.3
CCc1ccc(-c2ccc(SCc3ccccn3)nn2)cc1 | 0.1 | x | -18.6 | -7.9 | 9.1*
O=C(NC(=S)N1CCN(C/C=C/c2ccccc2)CC1)c1ccco1 | -0.2 | 4.2 | -7.8 | 6.6 | 9.6*
N/N=C/C(=N\Nc1ccc(Cl)cc1)C(=O)c1ccncc1 | x | 44.7* | x | -20.2 | 0.9
Cc1nn(-c2nc3ccccc3[nH]2)c(=O)c2ccccc12 | -0.8 | 61.1* | -96.6 | -109.1 | -7.4
CCN(CCn1cccn1)C(=O)CCc1nnc(CCCc2ccccc2)o1 | 0.0 | x | -4.4 | -6.5 | 4.1
O=C(Nc1nnc(-c2cccnc2)o1)c1cccc(Cl)c1 | 0.2 | -11.2 | -0.3 | -12.3 | -2.4
CC(=O)Nc1cc(-c2ccccc2)ccc1O | 0.3 | 5.9 | 1.4 | 16.6 | -2.5
C=CCCN(Cc1ccccc1)S(=O)(=O)c1cc(Br)ccc1Br | x | 20.3 | x | x | x
Cc1ccc(Oc2ccc(C(=O)NCc3ccncc3)cc2)cc1 | -0.2 | 13.8 | -21.7 | 50.2* | 1.7
CCOC(=O)c1sc(-c2ccc(F)cc2)cc1N | 0.2 | x | x | -145.8 | 1.2
O=C(NCC1CCCO1)c1ccc(NC(=O)c2cc(F)c(F)cc2Cl)cc1 (stereo not given) | x | 10.7 | x | x | x
N#CC1=C(N)NC(SCc2ccc(F)cc2)=C(C#N)C12CCCCC2 | -0.2 | -7.9 | x | 65.9* | 6.6
SMILES | Hsp70 activator | Pf gamet viab | Mdm2 ligase inh | m-calpain inh | Wee1 stabilizer
O=C(CSc1nnnn1C1CCCCC1)NCc1cccs1 | -0.2 | x | -18.3 | -12.6 | 10.7*
O=C1/C(=C/c2ccccn2)SC(=S)N1Cc1ccccc1 | x | -11.5 | 0.5 | 5.0 | 10.9*
N#CC1=C(N)NC(SCC(=O)O)=C(C#N)C12CCCC2 | 0.0 | -17.9 | -5.4 | 6.4 | 2.7
Cc1ccc(C(C)C)c(OCC(=O)N2CCOCC2)c1 | -0.4 | x | -10.3 | -16.3 | 9.2*
COC(=O)[C@@H](CC(C)C)NS(=O)(=O)N(Cc1ccccc1)[C@@H](CC(C)C)C(=O)OC | x | 10.3 | x | x | x
CCn1c(SCC(=O)N/N=C/c2ccc(OC)c(OC)c2)nc2ccccc21 | 0.2 | -4.4 | -5.5 | -5.0 | 1.9
O=C(CNC(=O)c1cccs1)NCC(=O)OCc1c(F)cccc1Cl | -0.5 | -13.1 | -3.1 | -4.6 | 9.0*
CC(C)(C)C1CCc2sc(C(=O)NNC(=O)CCl)cc2C1 (stereo not given) | 0.5 | 11.3 | -10.1 | 66.5* | -4.5
Cc1ccc(/C=N/NC(=O)c2ccccn2)o1 | 0.3 | 7.8 | -8.4 | 8.9 | 4.7
COCCCN1C(=O)CS/C1=N\S(=O)(=O)c1ccccc1 | x | 0.9 | -9.0 | -6.7 | -0.7
COc1ccc(C2C(C(=O)N3CCCCC3)CCC(=O)N2c2cc(OC)c(OC)c(OC)c2)cc1 (stereo not given) | -0.3 | x | 38.1* | -7.6 | -2.1
